We go through 16 molecules from ChEMBL document CHEMBL3865785, “Dopaminergic isoquinolines with hexahydrocyclopenta[ij]-isoquinolines as D2-like selective ligands” (Eur J Med Chem, 2016).

Data set [1] in a line: Induction of apoptosis in human neutrophils assessed as necrotic cells at 30 uM measured after 24 hrs by Annexin-V-FITC/propidium iodide staining-based flow cytometric analysis (reference value: 5.33%). Type of data set: cell-based. The following applies: neutrophil.
Data set [2] in a line: Induction of apoptosis in human neutrophils assessed as viable cells at 30 uM measured after 24 hrs by Annexin-V-FITC/propidium iodide staining-based flow cytometric analysis (reference value: 93.52%). In kind it is cell-based, Neutrophil. The note with it: read-out: Activity.
The nature of data set [3]: Induction of apoptosis in human neutrophils assessed as early apoptotic cells at 30 uM measured after 24 hrs by Annexin-V-FITC/propidium iodide staining-based flow cytometric analysis (reference value: 1.1%). In kind it is cell-based. The note with it: neutrophil.
Data set [4] is described as follows: Induction of apoptosis in HUVEC at 30 uM measured after 24 hrs by Annexin-V-FITC/propidium iodide staining-based flow cytometric analysis. Type of data set: cell-based. The note with it: human.
A short description of data set [5]: Induction of apoptosis in human neutrophils assessed as late apoptotic cells at 30 uM measured after 24 hrs by Annexin-V-FITC/propidium iodide staining-based flow cytometric analysis (reference value: 0.06%). Type of data set: cell-based. The following applies: neutrophil.
The nature of data set [6]: Cytotoxicity against human neutrophils assessed as reduction in cell viability at 30 uM measured after 24 hrs by MTT assay relative to control. Type of data set: toxicity, cell-based. The following applies: neutrophil. The gist of the method: (§1)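 Neutrophils isolated from healthy-donor buffy coats by Ficoll-Hypaque gradient; HUVEC from collagenase isolation, passage ≤1. Cells at 10^5 per 100 µL supplemented RPMI, incubated 24 h at 37 °C with or without compound (30 μM). MTT added (solution made at 2 mg/mL in PBS), further 3 h at 37 °C; colorimetric readout vs vehicle. Mean ± SEM, n = 3 independent experiments.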

Data set [7] is described as follows: Cytotoxicity against HUVEC assessed as reduction in cell viability at 30 uM measured after 24 hrs by MTT assay relative to control. The note with it: human. In kind it is toxicity, cell-based. The gist of the method: as §1
Data set [8] can be described thus: Displacement of [3H]SCH23390 from D1-like dopaminergic receptor (unknown origin) in striatal membrane measured after 1 hr by liquid scintillation counting method. In kind it is cell membranes, Homo sapiens, Striatum. The gist of the method:
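Striatal membranes homogenized in 50 mM Tris-HCl pH 7.4, centrifuged twice at 20000 g. Resuspended in Tris with 5 mM MgSO4, 0.5 mM EDTA, 0.02% ascorbic acid. 100 µg protein incubated 1 h at 25 °C with 0.25 nM (final) [3H]SCH 23390 plus drug. Nonspecific binding defined with 30 μM SK&F 38393. GF/B filtration, scintillation counting. Mean ± SEM, n = 3.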

Data set [9] is described as follows: Displacement of [3H]raclopride from D2-like dopaminergic receptor (unknown origin) in striatal membrane measured after 1 hr by liquid scintillation counting method. Type of data set: cell membranes, Homo sapiens, Striatum. The gist of the method: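 Striatal membranes washed by four 20000 g centrifugations. Resuspended in Tris buffer with 120 mM NaCl, 5 mM KCl, 1 mM CaCl2, 1 mM MgCl2, 0.1% ascorbic acid. 200 µg protein incubated 1 h at 25 °C with 0.5 nM (final) [3H]raclopride plus drug. Nonspecific binding defined with 50 µM apomorphine. Filtration, scintillation counting. Mean ± SEM, n = 3.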

The species entered for a further data set is Homo sapiens. The data set can be described thus: Selectivity ratio of Ki for D1-like dopaminergic receptor (unknown origin) in striatal membranes to Ki for D2-like dopaminergic receptor (unknown origin) in striatal membranes. Type of data set: cell membranes.

As to `CN1CCc2cc(O)c(O)c3c2C1CC3c1ccccc1` (centres undefined), the Activity was 5.05% in data set [1]; 0.15% in [3]; “Non-Toxic” in data set [4]; 3.06% in data set [5]; “Non-Toxic” in [6]; “Non-Toxic” in data set [7]. Besides, the viability at 24 h, 30 µM in data set [2] was found to be 94.7%.

In [8], `COc1cc2c(cc1OC)C(/C=C/c1ccccc1)NCC2` (centres undefined) showed a Ki of 4.56 µM and a pKi of 5.36. Moreover, in data set [9], the affinity corresponds to a Ki of 6.18 µM and the pKi came out at 5.244. Besides, the Ratio Ki in the data set filed under Homo sapiens was determined as 0.74.

On to `C=CCN1CCc2cc(OC)c(OC)cc2C1/C=C/c1ccccc1` (centres undefined), for which the results for the Ki in data set [8] and in data set [9] were 7.68 µM and 1.17 µM, respectively. Also, the negative-log Ki (pKi) amounted to 5.133 in [8] and 5.942 in data set [9]. For the same molecule, the Ratio Ki in the data set listed under Homo sapiens was determined as 6.58.

As to `CN1CCc2cc(O)c(O)cc2C1/C=C/c1ccccc1` (centres undefined), the Activity in data set [1] is given as 6.94%; in [3], 3.24%; in [4], “Non-Toxic”; in [5], 0.12%; in data set [6], “Non-Toxic”; in data set [7] it was “Non-Toxic”. The Ki in [8] is 3.19 µM; in data set [9], 0.057 µM. Moreover, the figures for the pKi in data set [8] and in data set [9] were 5.498 and 7.264, respectively. Moreover, the viability at 24 h, 30 µM in data set [2] stood at 89.7%. The Ratio Ki in the data set listed under Homo sapiens worked out at 55.9.

Regarding `C=CCN1CCc2cc(O)c(O)cc2C1/C=C/c1ccccc1` (centres undefined), the Activity is recorded as 6.11% in [1]; 0.15% in data set [3]; “Non-Toxic” in data set [4]; 0.16% in data set [5]; “Non-Toxic” in data set [6]; “Non-Toxic” in data set [7]. Also, the Ki worked out at 6.04 µM in data set [8] and 0.041 µM in data set [9]. In addition, the figures for the pKi in data set [8] and in data set [9] were 5.267 and 7.408, respectively. In addition, the viability at 24 h, 30 µM in data set [2] was found to be 93.6%. Moreover, the Ratio Ki in the data set listed under Homo sapiens was found to be 147.

Take `COc1cc2c(cc1OC)C(/C=C/c1ccccc1)N(C)CC2` (centres undefined): the Ki in [8] is 6.2 µM; in [9] it was 0.436 µM. In addition, the pKi worked out at 5.251 in data set [8] and 6.376 in data set [9]. In addition, the Ratio Ki in the data set listed under Homo sapiens is 14.2.

In [8], `C/C=C/C1NCCc2cc(OC)c(OC)cc21` (centres undefined) yielded a Ki of 45.6 µM and a pKi of 4.347. Besides, in data set [9], the affinity, expressed as Ki, was 8.86 µM and the pKi stood at 5.059. For the same molecule, in the data set filed under Homo sapiens, the Ratio Ki is 5.15.

Take `Oc1cc2c3c(c1O)C(c1ccccc1)CC3NCC2` (centres undefined): the Activity in [1] is given as 4.53%; in [3], 0.08%; in data set [4], “Non-Toxic”; in data set [5], 0.05%; in [6] it was “Non-Toxic”; in [7] it was “Non-Toxic”. Also, in data set [2], the viability at 24 h, 30 µM was determined as 95.3%.

`C/C=C/C1NCCc2cc(O)c(O)cc21` (centres undefined): the figures for the inhibition constant (Ki) in data set [8] and in [9] were 57.7 µM and 0.458 µM, respectively. Also, the pKi in data set [8] amounted to 4.246; in data set [9], 6.352. Further, the Ratio Ki in the data set listed under Homo sapiens was determined as 126.

With `C=CCN1CCc2cc(O)c(O)c3c2C1CC3c1ccccc1` (centres undefined), the Activity is 3.03% in data set [1]; 6.86% in data set [3]; “Non-Toxic” in data set [4]; 0.33% in [5]; “Toxic” in data set [6]; “Non-Toxic” in data set [7]. The viability at 24 h, 30 µM in data set [2] was determined as 89.9%.

As to `C=CCN1CCc2cc(O)c(O)cc2C1/C=C/C` (centres undefined), the Activity is on record as 0.1% in data set [1]; 0.28% in data set [3]; “Non-Toxic” in data set [4]; 0.11% in data set [5]; “Non-Toxic” in [6]; “Non-Toxic” in data set [7]. Also, the Ki in data set [8] was found to be 1.71 µM; in [9], 0.018 µM. For the same molecule, the pKi in [8] is 5.766; in data set [9], 7.749. The viability at 24 h, 30 µM in [2] came out at 93.5%. The Ratio Ki in the data set listed under Homo sapiens is 95.2.

For the molecule `C/C=C/C1c2cc(O)c(O)cc2CCN1C` (centres undefined), the Activity in data set [1] is on record as 2.43%; in data set [3] it was 3.95%; in data set [4], “Non-Toxic”; in [5], 0.3%; in data set [6] it was “Non-Toxic”; in [7], “Non-Toxic”. Besides, the Ki in data set [8] is 1.29 µM; in data set [9] it was 0.072 µM. Further, the pKi in data set [8] amounted to 5.897; in data set [9], 7.181. The viability at 24 h, 30 µM in data set [2] amounted to 93.3%. Besides, the Ratio Ki in the data set listed under Homo sapiens worked out at 17.9.

Consider `NCCc1ccc(O)c(O)c1` [DOPAMINE], for which the Ki was determined as 0.55 µM in data set [8] and 0.56 µM in data set [9]. Besides, the pKi is 6.26 in data set [8] and 6.837 in data set [9]. Also, the Ratio Ki in the data set filed under Homo sapiens is 0.98.

For `C=CCN1CCc2cc(OC)c(OC)cc2C1/C=C/C` (centres undefined), the Ki is 37.6 µM in [8] and 13.8 µM in data set [9]. Besides, the values for the pKi in [8] and in [9] were 4.432 and 4.86, respectively. Also, the Ratio Ki in the data set filed under Homo sapiens was 2.72.

For `Oc1cc2c(cc1O)C(/C=C/c1ccccc1)NCC2` (centres undefined), the Ki in [8] was 9.57 µM; in [9], 1.42 µM. For the same molecule, the pKi in data set [8] is reported as 5.048; in [9], 5.869. For the same molecule, the Ratio Ki in the data set filed under Homo sapiens is 6.73.

Take `C/C=C/C1c2cc(OC)c(OC)cc2CCN1C` (centres undefined): in data set [8], the Ki was determined as 18.3 µM and the pKi is 4.74. In [9], this molecule showed a Ki of 14.7 µM and a pKi of 4.833. Besides, the Ratio Ki in the data set listed under Homo sapiens amounted to 1.24.
